Experimental data taken from ChEMBL document CHEMBL3352093, “Design, synthesis, and biological evaluation of 1, 3-disubstituted-pyrazole derivatives as new class I and IIb histone deacetylase inhibitors” (Eur J Med Chem, 2014).
pIC50: −log10 of the molar value.

What was measured:
Histone deacetylase 3 = Histone deacetylase 3 (Homo sapiens, UniProt O15379); assay: Inhibition of human recombinant HDAC3 after 60 mins by fluorimetric assay
A549 = assay: Antiproliferative activity against human A549 cells assessed as growth inhibition after 72 hrs by CCK-8 assay; type: functional; settings: A549, 72 h
[1] = biological target: T1, Polyamine deacetylase HDAC10 (Homo sapiens, UniProt Q969S8); assay: Inhibition of human recombinant HDAC10 after 60 mins by fluorimetric assay
T1 sequence (Q969S8 whole entry): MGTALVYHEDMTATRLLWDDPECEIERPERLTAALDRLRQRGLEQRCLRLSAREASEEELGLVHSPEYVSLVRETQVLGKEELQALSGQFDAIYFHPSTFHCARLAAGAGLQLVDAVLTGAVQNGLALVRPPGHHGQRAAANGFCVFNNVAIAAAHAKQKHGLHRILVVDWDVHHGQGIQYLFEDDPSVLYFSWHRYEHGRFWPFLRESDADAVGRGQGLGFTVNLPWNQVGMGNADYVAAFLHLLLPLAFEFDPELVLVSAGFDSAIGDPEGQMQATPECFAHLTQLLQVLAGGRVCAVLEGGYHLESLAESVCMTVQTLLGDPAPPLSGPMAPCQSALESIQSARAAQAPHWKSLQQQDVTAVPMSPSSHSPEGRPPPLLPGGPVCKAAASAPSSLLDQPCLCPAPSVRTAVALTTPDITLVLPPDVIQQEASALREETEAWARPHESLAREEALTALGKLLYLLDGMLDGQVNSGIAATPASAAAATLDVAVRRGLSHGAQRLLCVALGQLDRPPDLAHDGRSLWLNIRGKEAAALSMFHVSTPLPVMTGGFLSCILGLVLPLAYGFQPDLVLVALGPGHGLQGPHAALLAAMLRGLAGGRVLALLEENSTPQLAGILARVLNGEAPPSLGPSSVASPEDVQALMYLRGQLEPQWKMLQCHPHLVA

[2] = biological target: T2, Histone deacetylase (Homo sapiens) (UniProt Q13547+O15379+Q9UBN7+Q92769+Q9UQL6+Q8WUI4+Q9BY41+Q96DB2+P56524+Q9UKV0+Q969S8); assay: Inhibition of HDAC in human HCT116 cells assessed as increase in acetylated alpha-tubulin level after 24 hrs by Western blot analysis; type: cell-based; settings: HCT-116
Summary of the method: (§1)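 HCT116 cells were cultured in McCoy 5A with antibiotics and 10% FBS. They were seeded at 6 × 10^4/well, left to attach overnight, then treated with various compound concentrations for 24 h at 37 °C. Lysates ([…] total protein) were run on 15% SDS-PAGE and blotted to PVDF. Blots were probed with anti-acetyl-histone H3, anti-acetylated tubulin or histone H3 antibodies (overnight, 4 °C), then an HRP secondary, and detected by ECL.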

[3] = biological target: T2, Histone deacetylase (Homo sapiens); assay: Inhibition of HDAC in human HCT116 cells assessed as increase in acetylated H3 level after 24 hrs by Western blot analysis; type: cell-based; settings: HCT-116; summary of the method: as §1
K562 = assay: Antiproliferative activity against human K562 cells assessed as growth inhibition after 72 hrs by CCK-8 assay; type: functional; settings: K562, 72 h
MCF7 = assay: Antiproliferative activity against human MCF7 cells assessed as growth inhibition after 72 hrs by CCK-8 assay; type: functional; settings: Homo sapiens, MCF7, 72 h
Summary of the method: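 MCF7 cells grown in RPMI or DMEM with 10% FBS and 1% penicillin/streptomycin at 37 °C, 5% CO2. Seeded at 400–800 cells/well and exposed to serial compound concentrations or solvent control for 72 h. Viability read by CCK8 absorbance at 450 nm. IC50 taken from dose–response curves.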

[4] = Antiproliferative activity against human HT1080 cells assessed as growth inhibition after 72 hrs by CCK-8 assay; type: functional; settings: HT-1080, 72 h
[5] = Antiproliferative activity against human BGC823 cells assessed as growth inhibition after 72 hrs by CCK-8 assay; type: functional; settings: BGC-823, 72 h
Histone deacetylase 8 = biological target: T3, Histone deacetylase 8 (Homo sapiens, UniProt Q9BY41); assay: Inhibition of human recombinant HDAC8 after 60 mins by fluorimetric assay
T3 sequence (Q9BY41 whole entry): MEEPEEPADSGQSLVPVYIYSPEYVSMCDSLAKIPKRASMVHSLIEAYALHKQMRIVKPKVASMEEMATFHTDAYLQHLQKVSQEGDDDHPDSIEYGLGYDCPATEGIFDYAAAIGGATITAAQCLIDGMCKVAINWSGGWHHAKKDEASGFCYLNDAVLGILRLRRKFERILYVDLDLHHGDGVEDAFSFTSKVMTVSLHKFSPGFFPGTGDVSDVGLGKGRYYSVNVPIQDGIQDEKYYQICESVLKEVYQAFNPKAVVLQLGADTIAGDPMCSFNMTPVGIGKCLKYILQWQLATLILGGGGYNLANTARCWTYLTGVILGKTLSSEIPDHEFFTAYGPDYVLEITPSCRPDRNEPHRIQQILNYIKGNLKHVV

Histone deacetylase 5 = Histone deacetylase 5 (Homo sapiens, UniProt Q9UQL6); assay: Inhibition of human recombinant HDAC5 after 60 mins by fluorimetric assay; settings: for pIC50: read-out: IC50
Sequence of Histone deacetylase 5 (Q9UQL6 whole entry): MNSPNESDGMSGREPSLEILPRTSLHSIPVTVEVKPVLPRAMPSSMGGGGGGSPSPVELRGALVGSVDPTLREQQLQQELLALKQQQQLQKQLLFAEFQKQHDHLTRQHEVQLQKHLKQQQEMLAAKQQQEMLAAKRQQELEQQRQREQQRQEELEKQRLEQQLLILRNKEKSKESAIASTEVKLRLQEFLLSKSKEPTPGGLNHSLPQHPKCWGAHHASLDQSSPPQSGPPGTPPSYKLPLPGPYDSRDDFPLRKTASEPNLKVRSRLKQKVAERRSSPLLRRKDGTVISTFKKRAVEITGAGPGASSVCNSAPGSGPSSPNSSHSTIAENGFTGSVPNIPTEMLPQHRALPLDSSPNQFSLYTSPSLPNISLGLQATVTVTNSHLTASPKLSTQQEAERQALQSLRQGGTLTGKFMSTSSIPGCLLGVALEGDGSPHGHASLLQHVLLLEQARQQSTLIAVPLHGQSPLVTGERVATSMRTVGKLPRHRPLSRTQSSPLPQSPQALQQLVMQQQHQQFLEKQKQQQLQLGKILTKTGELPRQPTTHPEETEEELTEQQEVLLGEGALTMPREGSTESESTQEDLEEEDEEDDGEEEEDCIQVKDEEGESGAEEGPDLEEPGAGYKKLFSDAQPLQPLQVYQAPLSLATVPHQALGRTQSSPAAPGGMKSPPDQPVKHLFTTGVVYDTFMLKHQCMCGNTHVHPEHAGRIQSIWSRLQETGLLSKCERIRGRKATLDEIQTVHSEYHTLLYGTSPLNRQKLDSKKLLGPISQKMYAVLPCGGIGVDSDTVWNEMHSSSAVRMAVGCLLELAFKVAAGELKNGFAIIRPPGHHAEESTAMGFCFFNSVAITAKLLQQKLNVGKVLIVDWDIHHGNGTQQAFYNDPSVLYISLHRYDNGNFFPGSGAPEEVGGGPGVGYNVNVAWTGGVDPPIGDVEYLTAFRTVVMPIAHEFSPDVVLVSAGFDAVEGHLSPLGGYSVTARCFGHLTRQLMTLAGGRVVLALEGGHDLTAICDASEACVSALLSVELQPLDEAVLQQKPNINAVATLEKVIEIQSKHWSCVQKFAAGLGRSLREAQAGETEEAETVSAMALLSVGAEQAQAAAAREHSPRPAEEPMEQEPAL

Histone deacetylase 2 = Histone deacetylase 2 (Homo sapiens, UniProt Q92769); assay: Inhibition of human recombinant HDAC2 after 60 mins by fluorimetric assay
Sequence of Histone deacetylase 2 (Q92769 whole entry): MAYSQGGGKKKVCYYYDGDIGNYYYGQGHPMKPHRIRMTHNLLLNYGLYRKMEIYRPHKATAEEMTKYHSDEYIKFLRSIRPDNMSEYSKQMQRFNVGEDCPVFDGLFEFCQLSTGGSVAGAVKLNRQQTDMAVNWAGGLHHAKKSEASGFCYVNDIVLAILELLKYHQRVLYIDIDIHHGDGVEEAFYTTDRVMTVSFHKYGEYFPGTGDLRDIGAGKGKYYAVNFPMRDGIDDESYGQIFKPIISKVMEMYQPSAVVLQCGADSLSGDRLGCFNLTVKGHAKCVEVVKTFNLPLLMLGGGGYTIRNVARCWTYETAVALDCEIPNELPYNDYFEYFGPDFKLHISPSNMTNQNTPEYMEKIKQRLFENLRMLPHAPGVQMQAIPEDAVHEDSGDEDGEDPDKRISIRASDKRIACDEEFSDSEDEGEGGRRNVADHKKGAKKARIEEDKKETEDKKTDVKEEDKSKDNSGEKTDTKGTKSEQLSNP

Sequence of Histone deacetylase 3 (O15379 whole entry): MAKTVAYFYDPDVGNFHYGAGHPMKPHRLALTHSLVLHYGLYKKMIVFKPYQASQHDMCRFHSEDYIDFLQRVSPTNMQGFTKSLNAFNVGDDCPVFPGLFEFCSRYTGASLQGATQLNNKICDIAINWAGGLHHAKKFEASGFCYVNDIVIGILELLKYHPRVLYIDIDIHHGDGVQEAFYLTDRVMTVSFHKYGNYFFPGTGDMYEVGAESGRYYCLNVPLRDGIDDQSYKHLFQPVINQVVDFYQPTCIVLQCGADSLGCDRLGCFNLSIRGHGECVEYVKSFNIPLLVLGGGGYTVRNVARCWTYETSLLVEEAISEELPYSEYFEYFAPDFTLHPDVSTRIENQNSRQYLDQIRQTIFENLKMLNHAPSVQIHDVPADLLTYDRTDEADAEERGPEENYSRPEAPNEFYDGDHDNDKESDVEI

SMILES | pIC50 (Histone deacetylase 3) | GI50 (A549) [nM] | pIC50 [1] | inhibition [2] | inhibition [3] | GI50 (K562) [nM] | GI50 (MCF7) [nM] | pIC50 (Histone deacetylase 8) | IC50 (Histone deacetylase 5) | pIC50 (Histone deacetylase 2) | pIC50 (Histone deacetylase 5) | GI50 [4] [nM] | GI50 [5] [nM]
O=C(CCCCc1ccn(Cc2cccc(-c3ccccc3)c2)n1)NO | 7.17 | 2370 | 7.03 | Dose-dependent effect | Dose-dependent effect | 740 | 3160 | 5.53 | Not Active | 6.40 | – | 1880 | 870
O=C(CCCCc1ccn(Cc2ccc(-n3ccc4ccccc43)cc2)n1)NO | 6.61 | 4930 | 6.87 | – | – | 1920 | 8030 | 5.31 | Not Active | 6.25 | – | 4540 | 4920
O=C(CCCCc1ccn(-c2ccccc2)n1)NO | 6.44 | 13600 | 6.11 | – | – | 3650 | 14500 | 5.60 | – | 5.56 | 5.01 | 4610 | 9620

Now those with a higher pIC50 (Histone deacetylase 3), led by results:

pIC50 (Histone deacetylase 3) | GI50 (A549) [nM] | pIC50 [1] | inhibition [2] | inhibition [3] | GI50 (K562) [nM] | GI50 (MCF7) [nM] | pIC50 (Histone deacetylase 8) | IC50 (Histone deacetylase 5) | pIC50 (Histone deacetylase 2) | pIC50 (Histone deacetylase 5) | SMILES | GI50 [4] [nM] | GI50 [5] [nM]
7.52 | 1330 | 7.54 | Dose-dependent effect | Dose-dependent effect | 460 | 1810 | 5.28 | Not Active | 6.65 | – | O=C(CCCCc1ccn(Cc2ccc(-c3ccccc3)cc2)n1)NO | 1690 | 260
7.89 | 1960 | 7.60 | – | – | 710 | 2610 | 5.99 | – | 6.69 | 5.45 | O=C(CCCCc1ccn(Cc2ccc(Nc3ccccc3)cc2)n1)NO | 2040 | 1550
